Columns and labels:
P388 [1] = assay: Inhibition of DNA synthesis was measured as the concentration required to cause 50% reduction (in 1h) in methyl [3H]thymidine incorporation into acid precipitable material using P388 cells; assay type: functional, cell-based; conditions: Mus musculus
P388 [2] = assay: Inhibition of RNA synthesis was measured as the concentration required to cause 50% reduction (in 1h) in 2-[14C]uridine incorporation into acid precipitable material using P388 cells; assay type: functional, cell-based; conditions: Mus musculus, P388, 1 h
Mus musculus [3] = assay: Antitumor activity against P388 leukemia cells in terms of percentage increase in life span in mice at an optimal dose of 375 ug/kg administered ip; assay type: functional
Mus musculus [4] = assay: In vivo antitumor activity was determined against B16 melanoma in mice as number of mice survived after administration of 300 ug/Kg dose of compound; Value represented as no of survivors/ treated = 5/9; assay type: functional
Mus musculus [5] = assay: In vivo antitumor activity was determined against P388 leukemia mice as number of mice survived after administration of 375 ug/Kg dose of compound; Value represented as no of survivors/ treated = 4/8; assay type: functional
Mus musculus [6] = assay: Antitumor activity against B16 melanoma in terms of median survival time of mice at an optimal dose of 300 ug/kg administered ip; assay type: functional
Mus musculus [7] = species on record: Mus musculus; assay: Dose providing an increase in the life span of 45% over control in P388 tumor bearing mice; assay type: functional; conditions: read-out: MED
Outline: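 MED is the ip dose in mg/kg, given on days 1, 5 and 9 starting 1 day after implantation, that gives a 45% increase in life span over control in P388-bearing mice. It was derived from plotted log-dose response data.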

Mus musculus [8] = assay: Antitumor activity against B16 melanoma in terms of percentage increase in life span in mice at an optimal dose of 300 ug/kg administered ip; assay type: functional
CCRF-CEM = assay: Inhibitory dose required for the inhibition of human lymphoblastic leukemia cells(CCRF-CEM); assay type: functional; conditions: read-out: ID50 (the source's name)
Mus musculus [9] = assay: Antitumor activity against P388 leukemia cells in terms of median survival time of mice at an optimal dose of 375 ug/kg administered ip; assay type: functional
Mus musculus [10] = assay: In vivo antitumor activity was determined against B16 melanoma in mice as number of mice survived after administration of 300 ug/Kg dose of compound; Value represented as no of survivors/ treated = 3/9; assay type: functional
Mus musculus [11] = species on record: Mus musculus; assay: Antitumor activity against B16 melanoma in terms of percentage increase in life span in mice after 65 days; assay type: functional
Rattus norvegicus [12] = species on record: Rattus norvegicus; assay: (§1) Compound tested for NADPH oxidation in rat hepatic mycrosomal incubation; assay type: functional
Outline: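 Phenobarbital-induced rat liver microsomes (300 µg), 37 °C, no epinephrine; NADPH 0.4 mM added to sample cuvette only. A340 followed; % oxidation = (1 − A340/A'340)×100 vs cuvette not activated by microsomes; % stimulation = (drug rate − basal rate)/basal rate ×100. Drugs in 150 mM KCl-50 mM Tris pH 7.4; triplicate analyses, mean ± standard error.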

Mus musculus [13] = assay: Antitumor activity against P388 leukemia cells in terms of median survival time of mice at an optimal dose of 450 ug/kg administered ip; assay type: functional
Mus musculus [14] = assay: In vivo antitumor activity was determined against P388 leukemia mice as number of mice survived after administration of 450 ug/Kg dose of compound; Value represented as no of survivors/ treated = 3/8; assay type: functional
Mus musculus [15] = assay: Antitumor activity against P388 leukemia cells in terms of percentage increase in life span in mice at an optimal dose of 450 ug/kg administered ip; assay type: functional
Rattus norvegicus [16] = species on record: Rattus norvegicus; assay: (§2) Compound tested for adrenochrome formation in rat hepatic mycrosomal incubation; assay type: functional
Outline: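 Superoxide read as adrenochrome from epinephrine (in 0.01 N HCl) with phenobarbital-induced rat liver microsomes (300 µg) at 37 °C; NADPH 0.4 mM added to sample cuvette after 1 min. Rate at 480 nm (ε 4.02 mM-1 cm-1); drug ≤100 µM in 150 mM KCl-50 mM Tris pH 7.4; % stimulation over basal rate; triplicate, mean ± standard error.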

Mus musculus [17] = assay: In vivo antitumor activity was determined against P388 leukemia mice as number of mice survived after administration of 600 ug/Kg dose of compound; Value represented as no of survivors/ treated = 4/8; assay type: functional
Rattus norvegicus [18] = species on record: Rattus norvegicus; assay: as §2; assay type: functional; remark: listed apart in the source
Outline: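 Adrenochrome assay for superoxide: epinephrine in 0.01 N HCl plus 300 µg of phenobarbital-induced rat liver microsomes at 37 °C. NADPH 0.4 mM was added to the sample side 1 min later, and the rate was read at 480 nm (ε 4.02 mM−1 cm−1). Drugs were at ≤100 µM, made in 150 mM KCl–50 mM Tris, pH 7.4. Percent stimulation is over basal rate, in triplicate.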

Mus musculus [19] = assay: Antitumor activity against P388 leukemia cells in terms of median survival time of mice at an optimal dose of 600 ug/kg administered ip; assay type: functional
Rattus norvegicus [20] = species on record: Rattus norvegicus; assay: as §1; assay type: functional; remark: listed apart in the source
Outline: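 Phenobarbital-induced male Sprague-Dawley rat liver microsomes were placed in both cuvettes, without epinephrine. NADPH 0.4 mM was added to the sample side only, and absorbance was read at 340 nm. Percent stimulation = (drug rate − basal)/basal × 100. Values are the average ± standard errors of triplicates.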

Mus musculus [21] = assay: Antitumor activity against P388 leukemia cells in terms of percentage increase in life span in mice at an optimal dose of 600 ug/kg administered ip; assay type: functional
Mus musculus [22] = assay: In vivo antitumor activity was determined against B16 melanoma mice as number of mice survived after administration of 300 ug/Kg dose of compound; Value represented as no of survivors/ treated = 4/9; assay type: functional
Mus musculus [23] = assay: In vivo antitumor activity was determined against P388 leukemia mice as number of mice survived after administration of 1000 ug/Kg dose of compound; Value represented as no of survivors/ treated = 2/8; assay type: functional
Mus musculus [24] = assay: Antitumor activity against B16 melanoma in terms of median survival time of mice at an optimal dose of 900 ug/kg administered ip; assay type: functional
Mus musculus [25] = assay: Antitumor activity against P388 leukemia cells in terms of percentage increase in life span in mice at an optimal dose of 1000 ug/kg administered ip; assay type: functional
Mus musculus [26] = assay: Antitumor activity against P388 leukemia cells in terms of median survival time of mice at an optimal dose of 1000 ug/kg administered ip; assay type: functional
Mus musculus [27] = assay: In vivo antitumor activity was determined against B16 melanoma mice as number of mice survived after administration of 900 ug/Kg dose of compound; Value represented as no of survivors/ treated = 2/9
Mus musculus [28] = assay: In vivo antitumor activity was determined against P388 (adriamycin sensitive tumors) as number of mice survived after administration of 0.3-1.8 mg/kg, ip dose of compound; Value represented as no of survivors/ treated = 4/8; assay type: functional
Mus musculus [29] = assay: Antitumor activity against B16 melanoma in terms of percentage increase in life span in mice at an optimal dose of 900 ug/kg administered ip; assay type: functional

Cc1nc2c(C(=O)N[C@@H]3C(=O)N[C@H](C(C)C)C(=O)N4CCC[C@H]4C(=O)N(C)CC(=O)N(C)[C@@H](C(C)C)C(=O)O[C@@H]3C)c3nc4c(C(=O)N[C@@H]5C(=O)N[C@H](C(C)C)C(=O)N6CCC[C@H]6C(=O)N(C)CC(=O)N(C)[C@@H](C(C)C)C(=O)O[C@@H]5C)c(N)c(=O)c(C)c-4oc3c(C)c2o1 [listing 1 of 2 here]
IC50 (P388 [1]): 1010 nM | IC50 (P388 [2]): 90 nM

Cc1c2oc3c(C)c4oc(-c5ccccc5)nc4c(C(=O)N[C@@H]4C(=O)N[C@H](C(C)C)C(=O)N5CCC[C@H]5C(=O)N(C)CC(=O)N(C)[C@@H](C(C)C)C(=O)O[C@@H]4C)c3nc-2c(C(=O)N[C@@H]2C(=O)N[C@H](C(C)C)C(=O)N3CCC[C@H]3C(=O)N(C)CC(=O)N(C)[C@@H](C(C)C)C(=O)O[C@@H]2C)c(N)c1=O
ILS at 0.375 mg/kg (Mus musculus [3]): 382% | Survivors (Mus musculus [4]): 5 | Survivors (Mus musculus [5]): 4 | MST (Mus musculus [6]): 59 days | minimal effective dose (Mus musculus [7]): 0.03 mg/kg | ILS at 0.3 mg/kg (Mus musculus [8]): 103% | IC50 (CCRF-CEM): 30 nM | MST (Mus musculus [9]): 52 days

Cc1nc2c(C(=O)N[C@@H]3C(=O)N[C@H](C(C)C)C(=O)N4CCC[C@H]4C(=O)N(C)CC(=O)N(C)[C@@H](C(C)C)C(=O)O[C@@H]3C)c3nc4c(C(=O)N[C@@H]5C(=O)N[C@H](C(C)C)C(=O)N6CCC[C@H]6C(=O)N(C)CC(=O)N(C)[C@@H](C(C)C)C(=O)O[C@@H]5C)c(N)c(=O)c(C)c-4oc3c(C)c2o1 [listing 2 of 2 here]
Survivors (Mus musculus [10]): 3 | MST (Mus musculus [6]): 55 days | ILS (Mus musculus [11]): 90% | NADPH oxidation (Rattus norvegicus [12]): 21.3 nM min-1 (mg of protein)-1 | MST (Mus musculus [13]): 42.5 days | Survivors (Mus musculus [14]): 3 | IC50 (CCRF-CEM): 110 nM | ILS at 0.45 mg/kg (Mus musculus [15]): 277% | adrenochrome formation (Rattus norvegicus [16]): 6.04 nM min-1 (mg of protein)-1

Cc1c2oc3c(C)c(O)c(N)c(C(=O)N[C@@H]4C(=O)N[C@H](C(C)C)C(=O)N5CCC[C@H]5C(=O)N(C)CC(=O)N(C)[C@@H](C(C)C)C(=O)O[C@@H]4C)c3nc-2c(C(=O)N[C@@H]2C(=O)N[C@H](C(C)C)C(=O)N3CCC[C@H]3C(=O)N(C)CC(=O)N(C)[C@@H](C(C)C)C(=O)O[C@@H]2C)c(N)c1=O
Survivors (Mus musculus [17]): 4 | adrenochrome formation (Rattus norvegicus [18]): 19.3 nM min-1 (mg of protein)-1 | MST (Mus musculus [6]): 57 days | MST (Mus musculus [19]): 52 days | minimal effective dose (Mus musculus [7]): 0.025 mg/kg | ILS at 0.3 mg/kg (Mus musculus [8]): 96% | NADPH oxidation (Rattus norvegicus [20]): 64.3 nM min-1 (mg of protein)-1 | ILS at 0.6 mg/kg (Mus musculus [21]): 382% | IC50 (CCRF-CEM): 30 nM | Survivors (Mus musculus [22]): 4

Cc1c2oc3c(C)c4oc(-c5ccccc5)nc4c(C(=O)N[C@@H]4C(=O)N[C@H](C(C)C)C(=O)N5CCC[C@H]5C(=O)N(C)CC(=O)N(C)[C@@H](C(C)C)C(=O)O[C@@H]4C)c3nc-2c(C(=O)N[C@@H]2C(=O)N[C@H](C(C)C)C(=O)N3CCC[C@H]3C(=O)N(C)CC(=O)N(C)[C@@H](C(C)C)C(=O)O[C@@H]2C)cc1=O
Survivors (Mus musculus [23]): 2 | MST (Mus musculus [24]): 45 days | ILS (Sur) (Mus musculus [25]): 186% | minimal effective dose (Mus musculus [7]): 0.2 mg/kg | MST (Mus musculus [26]): 31.5 days | Survivors (Mus musculus [27]): 2 | Survivors (Mus musculus [28]): 4 | IC50 (CCRF-CEM): 500 nM | ILS at 0.9 mg/kg (Mus musculus [29]): 55%
